# Assay outcomes (PubChem)
# ABHD4 inh – ABHD4 inhibitors, primary screen, biochemical, fluorescence polarization, mouse. actives 0.54% (n = 370,000). inhibition, % at 8.92 µM. purified mABHD4, FP-Rh probe fluorescence polarization;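 active = inhibition exceeding the mean over every tested compound plus 3 SD, cut at about 30% in these data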;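 also: 0% = plate median of compound wells and 100% = S159A mutant with DMSO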
# Target sequence (Q8VD66 whole entry, looked up): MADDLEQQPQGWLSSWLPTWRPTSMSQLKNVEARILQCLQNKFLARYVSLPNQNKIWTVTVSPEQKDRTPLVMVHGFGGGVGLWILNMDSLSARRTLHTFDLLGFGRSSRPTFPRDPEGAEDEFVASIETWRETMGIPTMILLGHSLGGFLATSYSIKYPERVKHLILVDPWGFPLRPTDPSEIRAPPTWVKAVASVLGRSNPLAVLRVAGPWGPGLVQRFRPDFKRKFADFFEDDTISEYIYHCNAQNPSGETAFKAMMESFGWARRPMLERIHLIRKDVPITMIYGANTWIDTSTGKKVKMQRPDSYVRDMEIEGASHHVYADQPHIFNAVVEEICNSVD
#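 Assay system: mABHD4 protein; medium: HEPES pH 7.0, NaCl, Pluronic buffer; dosing: 8.92 µM, single dose; schedule: 45 min + 60 min at 25 °C; signal: FP readout, ex 525 nm / em 598 nm; read-out: normalized percent inhibition of probe labeling; repeats: single replicate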
# PRMT1 FP inh – PRMT1 methyltransferase inhibitors, primary screen, biochemical, fluorescence polarization | actives 1.3% (n = 370,000) | AID 652257, 2013 | recombinant PRMT1, activity-based probe fluorescence polarization | inhibition, % at 2.79 µM;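 active = inhibition above about 21% made by adding two undisclosed values, limit read from the data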
# SIAE inh – human SIAE inhibitors, primary screen, biochemical, fluorescence polarization, FP-Rh probe, 1536-well HTS. Sialate O-acetylesterase (Homo sapiens), Q9HAT2. SIAE FP-Rh probe binding. inhibition, % at 9.66 µM. actives 0.69% (n = 370,000). AID 1053197, 2014;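 active = inhibition above a cutoff: mean of compounds within the control limits plus 3 SD of those, cut at about 17% in these data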;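 also: 0% = plate median of compound wells and 100% = probe without SIAE protein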
# HTRA1 inh – HTRA1 serine protease inhibitors, primary screen, biochemical, fluorescence polarization, HTS. recombinant HTRA1, FP-rhodamine activity-based probe. inhibition, % at 5.96 µM. actives 0.5% (n = 340,000). AID 504803, 2011; in the data active = inhibition above about 36%;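 also: 0% = enzyme with DMSO and 100% = wells lacking enzyme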
# TCR CD3 inh – inhibitors of human TCR-CD3 interaction, primary screen, biochemical, fluorescence, TAMRA-labeled TCR probe. T-cell receptor (TCR). inhibition, % at 9.4 µM. actives 0.37% (n = 360,000);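 also: recombinant mutant TCR 2C K166C tagged with TAMRA read by polarization; 0% = receptor in buffer alone and 100% = receptor with positive control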
# HTRA1 inh conf – HTRA1 protease inhibitors, retest, confirmation, biochemical, fluorescence polarization | shares compounds with HTRA1 inh | inhibition, % at 5.96 µM | actives 66% (n = 1,600) | recombinant HTRA1, FP-rhodamine activity-based probe | AID 540248, 2011;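 active = mean inhibition over three repeats above a set limit taken from the earlier primary screen, cut at about 37% in these data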;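 also: 0% = HTRA1 with DMSO and 100% = wells lacking HTRA1; inhibitors block probe binding so polarization drops and inhibition rises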
# BSA TAMRA ctr – compounds interfering with TAMRA-BSA probe, counter-screen for TCR-CD3 interaction inhibitor project, biochemical, fluorescence, TAMRA-labeled BSA; TAMRA-labeled BSA probe fluorescence counterscreen; shares compounds with TCR CD3 inh; inhibition, % at 9.4 µM; actives 10% (n = 1,200); in the data active = inhibition above about 23%;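 also: 0% = buffer low control and 100% = reference high control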
# TCR-CD3 conf – TCR-CD3 interaction inhibitors, retest, confirmation, biochemical, fluorescence, TAMRA-labeled TCR probe | shares compounds with TCR CD3 inh | TAMRA-labeled TCR probe fluorescence binding assay | inhibition, % at 9.4 µM | actives 48% (n = 1,200) | AID 652036, 2013
# PRMT1 confirm – PRMT1 methyltransferase inhibitors, confirmation, biochemical, fluorescence polarization, triplicate. actives 42% (n = 3,300). AID 687036, 2013. recombinant His-PRMT1, activity-based probe fluorescence polarization. inhibition, % at 2.79 µM. shares compounds with PRMT1 FP inh;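 active = mean inhibition across replicates above the hit cutoff derived for the earlier primary screen, cut at about 22% in these data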
# ABHD4 confirm – ABHD4 inhibitors, retest, confirmation, biochemical, fluorescence polarization, mouse. AID 720658, 2013. purified mABHD4, FP-Rh probe fluorescence polarization. shares compounds with ABHD4 inh. inhibition, % at 8.92 µM. actives 55% (n = 1,800);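 active = mean inhibition across replicates above the hit cutoff set in the primary screen, cut at about 30% in these data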;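 also: 0% = wild-type ABHD4 with DMSO and 100% = catalytically dead S159A mutant with DMSO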
# * = called active by the depositor; nt = no result shown. This is a sample that favours compounds with a hit; in the whole collection about 2.5% have one here. Rule as the data show it, unless noted: active = inhibition above about 19%; inactive = the rest.
SMILES,ABHD4 inh,PRMT1 FP inh,SIAE inh,HTRA1 inh,TCR CD3 inh,HTRA1 inh conf,PRMT1 confirm,ABHD4 confirm,others
Nc1ccc(C(=O)N/N=C/c2cn(Cc3ccc(F)cc3)c3ccccc23)cc1,10,4,16,8,5,nt,nt,nt,
Nc1ccc2ccccc2c1N=Nc1ccccc1,39*,-2,12,59*,1,53*,nt,39*,
Cc1cc(=O)c2c(o1)C(=O)c1occc1C2=O,58*,36*,5,46*,9,15,26*,61*,
CNc1ccc(Br)cc(C(=O)/C=C/c2ccc(Cl)cc2Cl)c1=O,33*,22*,13,64*,11,48*,nt,57*,
COc1cccc(CNc2ccc(S(N)(=O)=O)cc2)c1OC,1,-1,-1,-2,0,nt,nt,nt,
O=C(Nc1ccc(S(=O)(=O)NC2=NCCCCC2)cc1)c1ccc([N+](=O)[O-])s1,16,5,8,1,-8,nt,nt,nt,
Nc1nnn(CC(=O)N/N=C/c2ccncc2)n1,4,5,-4,nt,-3,nt,nt,nt,
O=c1oc(-c2ccc(O)c(O)c2)cc2cccc(O)c12,35*,2,5,62*,11,68*,nt,34*,
CNc1ccc(Br)cc(C(=O)/C=C/c2ccc(OC)cc2)c1=O,41*,44*,5,45*,-1,32,39*,nt,
CCOC(=O)C(C(C)=O)c1c(Br)c(O)c(O)c2c(C(=O)c3ccc(C)cc3)coc12 (stereo unspecified),32*,40*,-4,69*,-1,78*,18,38*,
COC(=O)[C@]12C[C@H](CC(=O)N3CCC(c4ccccc4)CC3)C(=O)N(Cc3ccc(Cl)cc3Cl)C1=C[C@H](C1CCCC1)O[C@@H]2C,-8,4,-1,nt,nt,nt,nt,nt,
CCCCCCCCNS(=O)(=O)CC1NCc2cc(F)ccc21 (stereo unspecified),-18,-3,0,nt,nt,nt,nt,nt,
O=c1cc(Br)c(O)c(Br)cc1Br,31*,35*,3,14,21*,nt,39*,18,BSA TAMRA ctr=-2;TCR-CD3 conf=5
O=[N+]([O-])c1cc(-c2ccc(/C=N/c3nc4ccccn4c3-c3ccco3)o2)ccc1Cl,46*,41*,16,37*,4,46*,1,16,
CCN(CC)c1ccc(C(=C2C=CC(=[N+](CC)CC)C=C2)c2ccc(N(CC)CC)cc2)cc1,110*,4,40*,83*,39*,86*,nt,125*,BSA TAMRA ctr=40*;TCR-CD3 conf=40*
O=C(N/N=C/c1cc(Br)c(O)c(Br)c1O)c1ccc2c(c1)OCCO2,49*,2,14,44*,25*,41*,nt,58*,BSA TAMRA ctr=-33;TCR-CD3 conf=20*
CCCCCN1CCCCC(NC(=O)C(C)(C)C)C1=O (stereo unspecified),1,-2,-2,nt,nt,nt,nt,nt,
Brc1csc2ncccc12,9,2,-3,1,-5,nt,nt,nt,
CCCCCC(=O)Nc1nc(C)c(-c2csc(Nc3cc(OC)ccc3OC)n2)s1,44*,2,16,42*,1,21,nt,56*,
COc1ccc(OC)c(NC(=O)CSc2nncc3ccc(OC)c(OC)c23)c1,43*,55*,11,44*,11,2,4,32*,
CCOC(=O)C1CCN(C(=O)C(C)(C)NC(=O)Nc2ccc(Cl)cc2Cl)CC1,-6,-5,4,nt,nt,nt,nt,nt,
CSc1sc(-c2ccnc(=S)[nH]2)c(-c2ccccc2)c1C#N,0,2,-3,nt,-7,nt,nt,nt,
CCCCCCCCCCCCCCCC[n+]1ccc(C(N)=O)cc1,41*,0,10,73*,5,76*,nt,88*,
Cc1ccc(C)c(N=Cc2cc3c(cc2[N+](=O)[O-])OCO3)c1,50*,22*,27*,48*,-1,5,nt,45*,
Cc1cccc2c1NC(=O)/C2=C\C(=O)c1cccs1,13,2,5,-4,6,nt,nt,nt,
SMILES,ABHD4 inh,PRMT1 FP inh,SIAE inh,HTRA1 inh,TCR CD3 inh,HTRA1 inh conf,PRMT1 confirm,ABHD4 confirm,others
CC(CNC(=O)CCS(=O)(=O)c1ccc2c(c1)oc(=O)n2C)c1ccccc1 (stereo unspecified),1,2,-1,4,3,nt,nt,nt,
COc1ccc(C(=O)NNc2ccccc2)cc1,0,0,-4,3,0,nt,nt,nt,
Nc1nc(-c2ccccc2)c(N=Nc2cccc3ccccc23)s1,49*,-4,13,76*,4,80*,nt,58*,
O=c1[nH]c2ccc(Cl)cc2c(-c2ccccc2)c1SC(=S)N1CCOCC1,6,27*,-9,42*,7,-26,16,nt,
CC(C)N=c1scc(-c2cccs2)n1/N=C/c1ccc(O)c(O)c1O,41*,10,14,57*,7,65*,nt,54*,
Oc1ccc(/C=N/N(c2ccccc2)c2ccccc2)cc1O,42*,18,2,57*,1,97*,nt,27,
O=c1cc(-c2ccc(O)c(O)c2)oc2c1ccc1ccccc12,34*,14,-3,66*,40*,74*,nt,31*,BSA TAMRA ctr=-5;TCR-CD3 conf=75*
COC(=O)[C@]12C[C@H](CC(=O)N3CCCCC3)C(=O)N(Cc3ccc4c(c3)OCO4)C1=C[C@H](C(C)C)O[C@@H]2C1CC1,-4,-4,3,nt,nt,nt,nt,nt,
O=C1CSC(=S)N1N=Cc1c(O)ccc2ccccc12,45*,35*,7,37*,17,41*,33*,nt,
COC(=O)[C@]12C[C@H](CC(=O)NCCCCc3ccccc3)C(=O)N(CCc3ccc(OC)c(OC)c3)C1=C[C@H](C(C)(C)C)O[C@@H]2C,-6,3,6,nt,nt,nt,nt,nt,
Cc1ccn2cc(-c3ccc(O)c(O)c3)nc2c1,26,18,6,44*,34*,65*,nt,nt,BSA TAMRA ctr=-9;TCR-CD3 conf=26*
CN(CC#Cc1ccccc1)C(N)=NC(=O)/C=C/c1cccc(C(F)(F)F)c1,-2,6,-1,nt,nt,nt,nt,nt,
